RGS4 inh: inhibitors of human RGS4 | P49798 | HEK293 M3R/RGS4 inducible, Fluo-4 calcium flux; hits give high values; triggered by carbachol at its EC20 | 310,000 compounds, 0.45% hits | B-score at 10 µM | AID 463165;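 active = B-score, a plate-corrected calcium signal, over three deviations above library mean, with baseline fluorescence within five deviations of library mean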;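 also: RGS4 expression induced by doxycycline in cells with stable M3 receptor; B-score is computed from the integrated fluorescence ratio over baseline after carbachol; higher B-score means a larger calcium signal and so more RGS4 inhibition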
Target sequence (P49798 whole entry, looked up): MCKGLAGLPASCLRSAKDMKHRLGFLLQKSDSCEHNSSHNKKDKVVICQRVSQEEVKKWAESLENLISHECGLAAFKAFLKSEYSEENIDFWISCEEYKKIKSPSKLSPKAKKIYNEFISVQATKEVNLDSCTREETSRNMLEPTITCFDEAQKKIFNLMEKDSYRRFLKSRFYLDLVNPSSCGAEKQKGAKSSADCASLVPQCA
MrgX1 ag: agonists of human MrgX1 receptor | Q96LB2 | MrgX1-HEK293 cells, Fluo-4 calcium fluorescence, agonist mode; hits give high values | B-score at 10 µM | 310,000 compounds, 0.44% hits;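 active = calcium response B-score plate-corrected fluorescence ratio at least 3 library SD, with starting fluorescence B-score inside 5 SD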
Target sequence (Q96LB2 whole entry, looked up): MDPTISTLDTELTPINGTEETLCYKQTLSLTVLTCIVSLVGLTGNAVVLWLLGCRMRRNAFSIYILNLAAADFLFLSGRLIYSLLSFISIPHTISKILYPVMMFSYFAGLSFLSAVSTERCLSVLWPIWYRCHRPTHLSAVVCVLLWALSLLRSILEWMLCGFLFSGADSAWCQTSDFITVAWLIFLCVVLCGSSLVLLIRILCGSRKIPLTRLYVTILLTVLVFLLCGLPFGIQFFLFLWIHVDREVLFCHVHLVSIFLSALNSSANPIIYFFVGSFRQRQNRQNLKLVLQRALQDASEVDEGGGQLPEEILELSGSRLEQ
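Assay system: MrgX1-expressing HEK293 cells / Amount: fifteen thousand cells per well / Doses: test compound in the initial addition of three / Timing: cells plated overnight, dye loaded 0.5 h 37 °C, 0.5 h room temperature / Technique: kinetic calcium dye fluorescence, Fluo-4 NW / Control set: positive and negative controls per plate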
MrgX1 allo act: allosterically activates human MrgX1 receptor signaling; Q96LB2; MrgX1-HEK293, Fluo-4 calcium flux, FDSS; hits give high values; B-score at 10 µM; 310,000 compounds, 0.63% hits;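 active = plate-corrected calcium response at least 3 library SD above typical, normal starting fluorescence, not activating the receptor alone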;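 also: compound read alongside a low EC10 to EC30 dose of BAM8-22 agonist; peak minus trough fluorescence over baseline measured at the second addition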
MrgX1 antag: human MrgX1 receptor antagonism, primary screen; Q96LB2; MRGX1-HEK293 calcium flux, Fluo-4, BAM8-22 antagonism; hits give low values; B-score at 10 µM; 310,000 compounds, 1.3% hits;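 active = calcium-response B-score plate-corrected more than 3 library SD below zero, starting fluorescence within 5 deviations, no agonist response on first addition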;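 also: peak minus trough fluorescence over baseline after final BAM8-22 challenge near maximal dose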
RGS4 pot: potentiators or activators of RGS4; 310,000 compounds, 0.92% hits; B-score at 10 µM; HEK293 M3R/inducible RGS4, carbachol calcium flux Fluo4; hits give low values;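 active = B-score of the integrated calcium signal more than 4 SD below the library mean, with starting fluorescence not abnormally high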;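 also: negative B-score means reduced calcium response which marks RGS4 activation or potentiation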
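Material: M3R-expressing HEK293 line, RGS4 induced by doxycycline | Schedule: Overnight RGS4 induction, 30 min dye load 37 °C, 20 min compound RT | Measured by: Fluo4 fluorescence kinetic imaging of calcium | Read-out: Integrated calcium ratio converted to B score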
Starred values were filed as active, the others as inactive; i = inactive; / = not tested or not shown. An excerpt weighted towards active compounds, which were near 3.5% of everything screened.

SMILES	RGS4 inh	MrgX1 ag	MrgX1 allo act	MrgX1 antag	RGS4 pot
COc1ccc(CCNC(=O)c2cccc(C(=O)NCCc3ccc(OC)cc3)n2)cc1	i	i	i	-4.8*	i
Cc1sc2nc(CSc3cccc(C(F)(F)F)c3)[nH]c(=O)c2c1C	i	i	i	-5.1*	i
CC(=O)Nc1ccc(C2=NN(C)C(=NCc3ccccc3)SC2)cc1	i	i	7.7*	i	i
C[C@]12CC(O)C3C(CCC4=CC(=O)CC[C@@]43C)C1CCC2c1csc(-c2ccccc2)n1 (stereo not given in full)	i	i	i	i	-9.6*
CCN=c1scc(-c2ccccc2)n1/N=C/c1ccccn1	i	i	12*	i	i
CN(Cc1ccccc1)C(=O)c1cc2ccccc2o1	i	i	i	i	i
CCCOC(=O)c1c(-c2ccc(OC)cc2)oc2ccc(-c3ccc(OC)nc3)cc12	i	i	i	-8.3*	i
CCOC(=O)C(C(=O)OCC)C(C(=O)OCC)N1CCOCC1 (stereo not given)	i	31*	i	i	i
CN(C)c1ccc(/C=C(/C#N)C(=O)NCc2ccccc2)o1	i	i	i	-4.9*	i
O=C(CSc1ccc(-c2cccs2)nn1)NCCc1ccccc1	i	i	i	i	i
O=C(OCn1ncc(Br)c(Br)c1=O)c1c(F)cccc1F	5.4*	i	i	i	i
O=[N+]([O-])c1cccc(-c2nnc(-c3ccccc3F)o2)c1	i	i	i	i	i
CCC(NC(C)C)C(O)c1ccc(O)c(O)c1 (stereo not given)	i	27*	i	i	i
O=C(Cc1ccc2ccccc2c1)Nc1ccccc1Br	i	i	i	i	i
COc1cccc(/C=C/C(=O)c2ccc(NC3=NCCCS3)cc2)c1	i	45*	i	i	i
O=C(N/N=C/c1ccccn1)c1cc(Br)ccc1O	i	27*	i	i	i
Cc1ccc(SCCNC(=O)c2ccc(C)c([N+](=O)[O-])c2)cc1	i	i	i	i	-7*
COc1ccc(-c2nnc3n2N=C(C)CS3)cc1OC	i	i	i	i	i
CCOC(=O)c1cc(C)n(Cc2ccc(OCC)c(OC)c2)c1C	i	i	i	i	i
Cc1ccc(Cl)c(OCC(=O)Nc2cccnc2)c1	i	i	i	i	i
CCOC(=O)C1C(=O)NC(N2CCN(Cc3ccccc3)CC2)=NC1c1ccccc1 (stereo not given)	i	i	i	i	i
CC(C)C(O)(C#CCN1CCCCC1)c1ccccc1 (stereo not given)	i	i	i	i	-7.2*
O=C(O)CCc1ccc(-c2ccc(Cl)cc2)o1	i	i	i	i	i
O=C1NN(c2ccc(Cl)c(Cl)c2)C(=O)/C1=C/c1cccc(OC(=O)c2cccs2)c1	25*	i	i	i	i
COc1ccc(C(=O)NC(C)c2nnc(SCC(=O)NC3CCCC3)n2C)cc1 (stereo not given)	i	i	i	i	i
SMILES	RGS4 inh	MrgX1 ag	MrgX1 allo act	MrgX1 antag	RGS4 pot
CCCCOc1ccc(C(=O)NCC(=O)NC2CCN(Cc3ccccc3)CC2)cc1	i	i	i	i	i
Cc1cc(C)c2nc3sc(C(=O)N4CCOCC4)c(N)c3cc2c1	i	49*	i	i	i
CCC(c1nnnn1Cc1ccco1)N(Cc1ccccc1OC)Cc1cc2cc(C)ccc2[nH]c1=O (stereo not given)	i	i	i	i	i
CCOC(=O)COc1ccc(/C=C2/C(=O)NN(c3ccc(F)cc3)C2=O)cc1OC	i	46*	i	i	i
CC1(C)CC(=O)c2c(O)cc(OCC(=O)Nc3ccc(S(N)(=O)=O)cc3)cc2O1	i	i	i	i	i
CCOc1ccccc1N1C(=O)CC(Nc2ccc(N3CCOCC3)cc2)C1=O (stereo not given)	i	i	i	-4.5*	i
O=S(=O)(Nc1ccc2c(c1)OCO2)c1cccs1	i	i	i	i	i
COC(=O)NNC(=O)c1ccc(Cl)cc1Cl	i	i	i	i	i
Cc1c(CCC(=O)N2CCC[C@H]2C(=O)O)c(=O)oc2c(C)c3oc4c(c3cc12)CCCC4	i	i	7.2*	i	i
CC1CCCN(C(=O)c2cc3ccccc3cc2O)C1 (stereo not given)	i	i	i	i	i
C=CCOc1c(Br)cc(/C=N/NC(N)=O)cc1OC	i	i	i	i	i
CC(C)C(=O)c1ccc(O)c(O)c1	i	i	i	i	i
Fc1ccccc1NC(=S)Nn1cnnc1	i	i	i	i	i
O=C(CCCCCN1C(=O)[C@@H]2Cc3ccccc3CN2C1=O)Nc1cccc(F)c1	i	i	i	i	-7.5*
Cc1ccc(-n2c3nc(=O)n(C)c(=O)c-3cc3ccccc32)cc1	i	i	i	i	-8*
CCCn1c(NCc2ccccn2)nc2ccccc21	i	i	i	i	i
COc1cc(/C=C2\SC(=O)N(CC(=O)Nc3ccccc3F)C2=O)cc(Cl)c1O	i	i	i	-6.2*	i
CCCCCCCCNC(=O)/C(C#N)=C/c1ccccc1[N+](=O)[O-]	i	i	i	i	-7.9*
Cc1ccc(-c2cc(C(=O)Nc3ccncc3)c3ccccc3n2)cc1	i	i	i	-7.6*	i
CCCN(CCC)CCNC(=O)c1cc2c(-c3ccc(Cl)cc3)nn(C)c2s1	i	i	i	i	-7.2*
CC(=O)c1cn(-c2ccc(Cl)cc2)c(=O)n(Cc2ccc(F)cc2)c1=O	i	i	i	-7.9*	i
Cc1ccc(N=C(NOCc2ccc(Cl)cc2Cl)c2nonc2N)c(C)c1	i	i	i	i	-7.6*
Cc1ccc(C)c(Cn2c3ccccc3c3cnn(CC(=O)NCCCN4CCCCC4)c(=O)c32)c1	i	i	i	i	i
